From ChEMBL document CHEMBL1148799, “Solid-phase synthesis and insights into structure-activity relationships of safinamide analogues as potent and selective inhibitors of type B monoamine oxidase” (J Med Chem, 2007)

Columns and labels:
[1] = target: T1, Amine oxidase [flavin-containing] B (Rattus norvegicus, UniProt P19643); test: Inhibition of rat brain mitochondria MAOB by radioenzymatic assay
T1 sequence (P19643 whole entry): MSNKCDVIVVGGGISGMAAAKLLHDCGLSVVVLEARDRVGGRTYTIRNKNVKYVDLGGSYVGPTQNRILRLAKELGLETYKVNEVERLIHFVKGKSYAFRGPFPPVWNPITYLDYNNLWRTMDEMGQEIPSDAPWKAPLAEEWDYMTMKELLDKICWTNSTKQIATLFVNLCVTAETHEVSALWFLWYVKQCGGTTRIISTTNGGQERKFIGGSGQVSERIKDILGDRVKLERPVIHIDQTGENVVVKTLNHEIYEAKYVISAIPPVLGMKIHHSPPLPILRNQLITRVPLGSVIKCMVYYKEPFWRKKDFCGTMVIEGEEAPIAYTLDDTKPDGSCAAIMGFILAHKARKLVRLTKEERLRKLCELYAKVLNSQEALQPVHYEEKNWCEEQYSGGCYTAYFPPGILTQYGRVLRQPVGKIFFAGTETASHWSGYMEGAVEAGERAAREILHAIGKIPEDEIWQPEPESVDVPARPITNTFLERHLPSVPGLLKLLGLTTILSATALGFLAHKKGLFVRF
Method in brief: (§1)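 Rat brain mitochondrial pellet (500 µg protein) in 0.1 M phosphate buffer, pH 7.40, preincubated 30 min at 37 °C with inhibitor (as methanesulfonate salt) or buffer. Then 0.5 µM ¹⁴C-PEA for 10 min at 37 °C, stopped with perchloric acid. Toluene-extracted metabolites counted by liquid scintillation. IC50 by nonlinear regression from 5–8 concentrations (10^-10–10^-5 M) in duplicate, or % inhibition at one concentration.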

[2] = target: T2, Amine oxidase [flavin-containing] A (Rattus norvegicus, UniProt P21396); test: Inhibition of rat brain mitochondria MAOA at 100 uM by radioenzymatic assay
T2 sequence (P21396 whole entry): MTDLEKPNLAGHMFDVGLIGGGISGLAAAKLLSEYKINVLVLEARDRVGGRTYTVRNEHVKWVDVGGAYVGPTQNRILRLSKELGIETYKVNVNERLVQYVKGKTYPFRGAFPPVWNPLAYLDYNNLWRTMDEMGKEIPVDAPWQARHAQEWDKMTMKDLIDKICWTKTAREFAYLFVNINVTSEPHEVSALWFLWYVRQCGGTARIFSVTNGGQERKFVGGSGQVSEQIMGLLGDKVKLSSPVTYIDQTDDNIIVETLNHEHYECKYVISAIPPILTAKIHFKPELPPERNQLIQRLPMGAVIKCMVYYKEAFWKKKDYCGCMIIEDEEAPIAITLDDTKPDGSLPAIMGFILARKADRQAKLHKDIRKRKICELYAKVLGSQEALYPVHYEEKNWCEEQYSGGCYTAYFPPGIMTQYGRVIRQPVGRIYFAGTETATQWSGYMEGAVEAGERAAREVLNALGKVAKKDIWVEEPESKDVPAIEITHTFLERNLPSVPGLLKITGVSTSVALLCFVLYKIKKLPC
Method in brief: as §1, with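 “Then 5” for “Then 0.5”, “µM ¹⁴C-5-HT” for “µM ¹⁴C-PEA”, “for 30” for “for 10”, “with HCl. Ether-extracted acidic” for “with perchloric acid. Toluene-extracted”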

[3] = species on record: Rattus norvegicus; test: Selectivity index, ratio of IC50 for rat brain mitochondria MAOA to IC50 for rat brain mitochondria MAOB
Method in brief: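 IC50(MAO-A)/IC50(MAO-B). Both come from radioenzymatic assays on rat brain mitochondria after 30 min inhibitor preincubation at 37 °C, pH 7.40. MAO-A used 5 µM ¹⁴C-5-HT for 30 min; MAO-B used 0.5 µM ¹⁴C-PEA for 10 min. IC50s from nonlinear regression of duplicate 5–8-point curves.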

[4] = target: T2, Amine oxidase [flavin-containing] A; test: Inhibition of rat brain mitochondria MAOA by radioenzymatic assay
Method in brief: as §1, with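 “Then 5” for “Then 0.5”, “µM ¹⁴C-5-HT” for “µM ¹⁴C-PEA”, “for 30” for “for 10”, “with HCl. Ether-extracted acidic” for “with perchloric acid. Toluene-extracted”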

[5] = target: T1, Amine oxidase [flavin-containing] B; test: Inhibition of rat brain mitochondria MAOB at 10 uM by radioenzymatic assay; method in brief: as §1

Compound	IC50 [1]	inhibition at 100 µM [2]	Selectivity index [3]	IC50 [4]	inhibition at 10 µM [5]
C[C@H](NCc1ccc(OCc2ccc(Cl)cc2)cc1)C(N)=O	2.2 µM	37%	–	–	–
C[C@H](NCc1ccc(OCc2cccc(Cl)c2)cc1)C(N)=O	0.033 µM	–	3460	–	–
C[C@H](NCc1ccc(OCc2ccccc2)cc1)C(N)=O	0.26 µM	–	388	101 µM	–
NC(=O)CNCc1ccc(OCc2cccc(F)c2)cc1	2.24 µM	–	6.1	13.6 µM	–
NC(=O)CNCc1ccc(OCc2ccc([N+](=O)[O-])cc2)cc1	9.1 µM	–	2.3	21.2 µM	–
NC(=O)CNCc1ccc(OCc2cccc(Cl)c2)cc1	0.34 µM	–	109	37 µM	–
NC(=O)[C@H](CO)NCc1ccc(OCc2ccccc2)cc1	0.41 µM	–	220	90 µM	–
NC(=O)[C@@H](NCc1ccc(OCc2ccc([N+](=O)[O-])cc2)cc1)c1ccccc1	–	16%	–	–	4%
NC(=O)[C@@H](NCc1ccc(OCc2cccc(F)c2)cc1)c1ccccc1	10 µM	–	3.4	34 µM	–
NC(=O)[C@@H](NCc1ccc(OCc2cccc(Cl)c2)cc1)c1ccccc1	10.1 µM	33%	–	–	–
NC(=O)[C@@H](CO)NCc1ccc(OCc2cccc(Cl)c2)cc1	–	–	909	100 µM	–
C[C@@H](C(N)=O)N1CCc2cc(OCc3cccc(F)c3)ccc2C1	0.24 µM	–	188	45 µM	–
NC(=O)[C@H](CO)NCc1ccc(OCc2cccc(F)c2)cc1	–	–	714	100 µM	–
C[C@H](C(N)=O)N1CCc2cc(OCc3cccc(F)c3)ccc2C1	0.017 µM	–	2940	50 µM	–
C[C@@H](NCc1ccc(OCc2cccc(F)c2)cc1)C(N)=O	–	–	–	42 µM	–
NC(=O)[C@H](CO)NCc1ccc(OCc2ccc([N+](=O)[O-])cc2)cc1	7.01 µM	38%	–	–	–
C[C@H](NCc1ccc(OCc2ccc([N+](=O)[O-])cc2)cc1)C(N)=O	–	22%	–	–	37%
NC(=O)CNCc1ccc(OCc2ccc(Cl)cc2)cc1	7.1 µM	–	1.7	12.4 µM	–
NC(=O)[C@H](CO)NCc1ccc(OCc2ccc(Cl)cc2)cc1	1.1 µM	47%	–	–	–
NC(=O)[C@@H](NCc1ccc(OCc2ccccc2)cc1)c1ccccc1	73.8 µM	35%	–	–	–
NC(=O)CNCc1ccc(OCc2ccccc2)cc1	3.15 µM	–	2.7	8.5 µM	–
NC(=O)[C@@H](NCc1ccc(OCc2ccc(Cl)cc2)cc1)c1ccccc1	–	27%	–	–	34%
NC(=O)[C@H](CO)NCc1ccc(OCc2cccc(Cl)c2)cc1	0.043 µM	–	1970	–	–
C[C@@H](NCc1ccc(OCc2cccc(Cl)c2)cc1)C(N)=O	0.8 µM	–	90	72 µM	–
